ChEMBL document CHEMBL5500386, “Design, synthesis and bioactivity evaluation of 4-hydroxycoumarin derivatives as potential anti-inflammatory agents against acute lung injury and colitis” (Eur J Med Chem, 2024)
The source made the active and inactive calls. The rule behind the calls is not given here.

What was measured:
J774.A1 [1] = test: Inhibition of LPS-induced NF-kappaB activation in mouse J774.A1 cells assessed as reduction in IkappaBalpha degradation at 5 to 20 uM pretreated for 2 hrs followed by LPS stimulation and measured after 30 mins by Western blot analysis; assay type: cell-based; settings: dose 5-20 µM, time 2.5 hrs
Outline: (§1)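 J774A.1 macrophages pretreated with 20, 10 or 5 μM for 2 h, then LPS 0.5 μg/mL for 30 min. RIPA lysates quantified by Bradford. 40 μg run on 12.5 % SDS-PAGE and transferred to PVDF. Blocked 1.5 h in BSA, primary antibody overnight at 4 °C, secondary 2 h at room temperature, detected by ECL.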

[2] = Acute toxicity in male ICR mouse assessed as adverse effects at 500 to 1000 mg/kg, po administered daily for 10 days and measured daily; assay type: organism-based; settings: in vivo, 240 h, dose 500-1000 mg/kg, time 10 day
Outline: (§2)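 Male ICR mice (8 weeks, 30 g ± 2 g), acclimatised 1 week, randomised into 1000 mg/kg, 500 mg/kg and untreated control groups (n = 24 total). Dosed by daily gavage, compound dissolved in 0.5 % DMSO then added to normal saline. Body weight and behaviour recorded daily. Euthanised after 10 days; heart, liver, spleen, lung and kidney examined by H&E staining.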

THP-1 = test: Antiinflammatory activity in LPS-induced human THP-1 cells assessed as reduction in IL-6 mRNA transcription pretreated for 2 hrs followed by LPS stimulation and measured after 6 hrs by RT-qPCR analysis; assay type: functional, cell-based; settings: dose 2.5-10 µM
Outline: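 J774A.1 or THP-1 cells pretreated with compound for 2 h, then LPS 0.5 μg/mL for 6 h, in triplicate. Total RNA extracted and reverse-transcribed. IL-6 quantified by RT-qPCR over 40 cycles and normalised to β-actin.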

[3] = AUC (0 to t) in male Sprague-Dawley rat at 1 mg/kg, iv measured upto 24 hrs by triple quadrupole mass spectrometric analysis; assay type: ADME, organism-based; settings: in vivo
Outline: (§3)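 Male SD rats (8 weeks, 200 g ± 20 g), n = 3 per route. Oral: 10 mg/kg by gavage in 0.05 % DMSO/normal saline, tail-vein blood at 13 times from 10 min to 24 h. IV: 1 mg/kg tail vein in 5 % DMSO/30 % PEG400/65 % saline, 14 samples from 5 min to 24 h. Heparinised plasma precipitated with acetonitrile containing internal standard. Non-compartmental analysis on mean concentrations.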

Mus musculus [4] = test: Protection against LPS-induced C57BL/6 mouse model of acute lung injury assessed as reduction in destruction of the alveolar cell structure at 20 mg/kg, po administered 3 times for every 12 hrs followed by LPS stimulation at 5 mg/kg and measured after 6 hrs by immunohistochemical staining based analysis; assay type: functional, organism-based; settings: time 30.0 hrs
Outline: (§4)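 LPS-induced ALI in C57BL/6 mice: 20 mg/kg orally three times at 12 h intervals, then intratracheal LPS 5 mg/kg, lungs taken at 6 h. F4/80 IHC: xylene deparaffinisation, citrate pH 6 retrieval for 25 min, primary antibody at 4 °C for 12 h, secondary 1:2000, DAB and hematoxylin. Viewed at ×20.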

[5] = Half life in male Sprague-Dawley rat at 10 mg/kg, po measured upto 24 hrs by triple quadrupole mass spectrometric analysis; assay type: ADME, organism-based; settings: in vivo; outline: as §3
Mus musculus [6] = test: Protection against LPS-induced C57BL/6 mouse model of acute lung injury assessed as reduction in inflammatory cell infiltration in lung at 20 mg/kg, po administered 3 times for every 12 hrs followed by LPS stimulation at 5 mg/kg and measured after 6 hrs by immunohistochemical staining based analysis; assay type: functional, organism-based; settings: time 30.0 hrs; outline: as §4
Mus musculus [7] = test: Antiinflammatory activity in DSS-induced male C57BL/6 mouse model of inflammatory bowel disease assessed as reduction in red and white pulp merging in spleen at 20 mg/kg, IG administered with compound and DSS for 7 days followed by DSS replacement with distilled water for 3 days by H and E staining based analysis; assay type: functional, organism-based; settings: time 10.0 day
[8] = AUC (0 to t) in male Sprague-Dawley rat at 10 mg/kg, po measured upto 24 hrs by triple quadrupole mass spectrometric analysis; assay type: ADME, organism-based; settings: in vivo; outline: as §3
J774.A1 [9] = test: Antiinflammatory activity in LPS-induced mouse J774.a1 cells assessed as inhibition of IL-6 production at 10 uM pretreated for 2 hrs followed by LPS stimulation and measured after 30 mins by ELISA relative to control; assay type: functional; settings: time 2.5 hrs
Outline: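 J774A.1 cells (DMEM, 10 % FBS, 37 °C) treated with 10 μM compound or 4-HC for 2 h, then LPS. After 30 min, IL-6 in medium measured by ELISA. Result is % inhibition, mean ± SEM of three independent experiments.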

J774.A1 [10] = test: Inhibition of LPS-induced MAPK activation in mouse J774.A1 cells assessed as reduction in p38 phosphorylation at 5 to 20 uM pretreated for 2 hrs followed by LPS stimulation and measured after 30 mins by Western blot analysis; assay type: cell-based; settings: dose 5-20 µM, time 2.5 hrs; outline: as §1
[11] = Acute toxicity in male ICR mouse assessed as histopathological changes in liver at 500 to 1000 mg/kg, po administered daily for 10 days by H and E staining based analysis; assay type: organism-based; settings: in vivo, 240 h, dose 500-1000 mg/kg, time 10 day; outline: as §2
Mus musculus [12] = test: Protection against LPS-induced C57BL/6 mouse model of acute lung injury assessed as reduction in IL-6 level in BALF at 20 mg/kg, po administered 3 times for every 12 hrs followed by LPS stimulation at 5 mg/kg and measured after 6 hrs by ELISA; assay type: functional, organism-based; settings: time 30.0 hrs
Outline: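 C57BL/6 mice, 6 per group. Gavaged at 20 mg/kg three times at 12 h intervals; controls received saline, and dexamethasone 20 mg/kg served as reference. After the last dose, LPS 5 mg/kg given intratracheally. At 6 h, blood collected for serum IL-6 by ELISA. Left lung lavaged with 3 × 200 μL saline, and BALF assayed for IL-6, total protein and neutrophil count. Mean ± SEM, n = 6.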

Mus musculus [13] = test: Protection against LPS-induced C57BL/6 mouse model of acute lung injury assessed as reduction in thickening of the alveolar septum in lungs at 20 mg/kg, po administered 3 times for every 12 hrs followed by LPS stimulation at 5 mg/kg and measured after 6 hrs by H and E staining based analysis; assay type: functional, organism-based; settings: time 30.0 hrs
Outline: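 LPS-induced ALI in C57BL/6 mice: 20 mg/kg orally three times at 12 h intervals, then intratracheal LPS 5 mg/kg, killed at 6 h. Lungs paraffin-embedded, cut into 5 μm sections and H&E stained. Viewed at ×20.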

Mus musculus [14] = test: Antiinflammatory activity in DSS-induced male C57BL/6 mouse model of inflammatory bowel disease assessed as normal appearance of goblet cells at 20 mg/kg, IG administered with compound and DSS for 7 days followed by DSS replacement with distilled water for 3 days by H and E staining based analysis; assay type: functional, organism-based; settings: time 10.0 day
[15] = Acute toxicity in male ICR mouse assessed as reduction in body weight at 500 to 1000 mg/kg, po administered daily and measured on day 1; assay type: organism-based; settings: in vivo, 24 h, dose 500-1000 mg/kg, time 1 day; outline: as §2
Mus musculus [16] = test: Protection against LPS-induced C57BL/6 mouse model of acute lung injury assessed as reduction in thickening of the alveolar septum at 20 mg/kg, po administered 3 times for every 12 hrs followed by LPS stimulation at 5 mg/kg and measured after 6 hrs by immunohistochemical staining based analysis; assay type: functional, organism-based; settings: time 30.0 hrs; outline: as §4
Mus musculus [17] = test: Antiinflammatory activity in DSS-induced male C57BL/6 mouse model of inflammatory bowel disease assessed as normal appearance of crypt cells at 20 mg/kg, IG administered with compound and DSS for 7 days followed by DSS replacement with distilled water for 3 days by H and E staining based analysis; assay type: functional, organism-based; settings: time 10.0 day

CC(=O)N1CCN(CCOc2cc(=O)oc3ccccc23)CC1
inhibition (J774.A1 [1]): inactive
Activity [2]: Non-Toxic
Activity (THP-1): Dose-Dependent Effect
AUC(0-t) at 24 h [3]: 929 ng·h/mL
Activity (Mus musculus [4]): Active
half-life [5]: 2.36 h
Activity (Mus musculus [6]): Active
Activity (Mus musculus [7]): Active
AUC(0-t) at 24 h [8]: 2670 ng·h/mL
inhibition at 10 µM (J774.A1 [9]): 51.6%
inhibition (J774.A1 [10]): Active
Activity [11]: Non-Toxic
Activity (Mus musculus [12]): Active
Activity (Mus musculus [13]): Active
Activity (Mus musculus [14]): Active
Activity [15]: Toxic
Activity (Mus musculus [16]): Active
Activity (Mus musculus [17]): Active
